The record followed here is ChEMBL document CHEMBL6121033, “N-Arylsulfonylated C-Homoaporphines as a New Class of Antiplatelet and Antimicrobial Agents” (ACS Med Chem Lett, 2025).

Structures are written as SMILES. Values after ≈ are worked out from the molar mass of the structure shown. Active and inactive are the calls of the source. The rule behind the calls is not given here.

For assay [1], the system named is Plasma. Briefly: Potency index, ratio of Acetylsalicylic acid IC50 to test compound IC50 for antiplatelet aggregation activity in rabbit platelet-rich plasma assessed as inhibition of arachidonic acid-induced platelet aggregation by turbidimetric aggregometry analysis. In kind it is functional, Oryctolagus cuniculus.
Assay [2] concerns Aspergillus niger. Nature of the assay: Antifungal activity against Aspergillus niger assessed as inhibition of fungal growth by agar well diffusion method. In kind it is functional.
A further assay relates to Macrophomina phaseolina. Briefly: Antifungal activity against Macrophomina phaseolina assessed as inhibition of fungal growth by agar well diffusion method. In kind it is functional.
The test system of assay [3] is Plasma. Nature of the assay: Antiplatelet aggregation activity in rabbit platelet-rich plasma assessed as inhibition of arachidonic acid-induced platelet aggregation by turbidimetric based Lumi-aggregometry. In kind it is functional. The settings on record: Oryctolagus cuniculus.
The test system of assay [4] is Trichoderma reesei. Nature of the assay: Antifungal activity against Trichoderma reesei assessed as inhibition of fungal growth by agar well diffusion method. In kind it is functional.
The subject of a further assay is Bacillus subtilis. Briefly: Antibacterial activity against Bacillus subtilis MTCC 10619 assessed as inhibition of bacterial growth incubated for 24 hrs by serial dilution method. In kind it is functional. In a few lines:
(§1)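 MIC found by serial dilution, with ampicillin as positive control. Strains were Gram-negative E. coli MTCC 443 and Gram-positive B. subtilis MTCC 10619. A first agar diffusion screen of all compounds and the control was run at a fixed 100 μg/mL.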

The next assay deals with Escherichia coli. Briefly: Antibacterial activity against Escherichia coli MTCC 443 assessed as inhibition of bacterial growth incubated for 24 hrs by serial dilution method. In kind it is functional. The method in brief:
as §1

For assay [5], the system named is Trichoderma reesei. Nature of the assay: Potency index, ratio of Ketaconazole MIC to test compound MIC for antifungal activity against Trichoderma reesei assessed as inhibition of fungal growth by agar well diffusion method. In kind it is functional.
Assay [6] has as its system Aspergillus niger. Briefly: Potency index, ratio of Ketaconazole MIC to test compound MIC for antifungal activity against Aspergillus niger assessed as inhibition of fungal growth by agar well diffusion method. In kind it is functional.

Take `COc1cc2c(cc1OC)-c1c(OC)c(OC)cc3c1C(CC2)N(S(=O)(=O)c1cccc(C(F)(F)F)c1)CC3` (stereo not given): the Ratio in the assay with Plasma [1] was ~3. Further, the MIC is 25 µg/mL (≈ 44.4 µM) in the assay on Aspergillus niger [2], 12.5 µg/mL (≈ 22.2 µM) with Macrophomina phaseolina, 100 µg/mL (≈ 177 µM) in the assay on Bacillus subtilis and 25 µg/mL (≈ 44.4 µM) with Escherichia coli. Moreover, in the assay on Plasma [3], the half-inhibitory concentration (IC50) was determined as 9.6 µg/mL (≈ 17 µM). Further, in the assay with Trichoderma reesei [4], the result was inactive.
For the molecule `COc1cc2c(cc1OC)-c1c(OC)c(OCc3ccccc3)cc3c1C(CC2)N(S(=O)(=O)c1ccccc1)CC3` (stereo not given), in the assay with Plasma [1], the Ratio is ~3. In addition, the outcome with Aspergillus niger [2], with Macrophomina phaseolina, with Trichoderma reesei [4] and with Escherichia coli was inactive. The IC50 in the assay on Plasma [3] was determined as 14.7 µg/mL (≈ 25.6 µM). Also, the MIC in the assay on Bacillus subtilis worked out at 12.5 µg/mL (≈ 21.9 µM).
With `COc1cc2c(cc1OC)-c1c(OC)c(OCc3ccccc3)cc3c1C(CC2)N(S(=O)(=O)c1cccc(C(F)(F)F)c1)CC3` (stereo not given), in the assay on Plasma [1], the “Ratio IC50” value is 3. The Ratio with Trichoderma reesei [5] came out at 1. For the same molecule, the outcome in the assay with Aspergillus niger [2] and with Macrophomina phaseolina was inactive. For the same molecule, the IC50 in the assay with Plasma [3] was 7 µg/mL (≈ 10.9 µM). Moreover, the MIC with Trichoderma reesei [4], with Bacillus subtilis and in the assay on Escherichia coli was 6.25 µg/mL (≈ 9.77 µM) each time.
Consider `COc1cc2c(cc1OC)-c1c(OCc3ccccc3)c(OC)cc3c1C(CC2)N(S(=O)(=O)c1cccc(C)c1)CC3` (stereo not given), for which the Ratio in the assay with Aspergillus niger [6] is 1; in the assay with Plasma [1] it was ~3. The MIC was 12.5 µg/mL (≈ 21.3 µM) in the assay with Aspergillus niger [2]; 25 µg/mL (≈ 42.7 µM) with Macrophomina phaseolina; 12.5 µg/mL (≈ 21.3 µM) in the assay with Trichoderma reesei [4]; 3.12 µg/mL (≈ 5.34 µM) in the assay with Bacillus subtilis; 3.12 µg/mL (≈ 5.34 µM) in the assay on Escherichia coli. In addition, in the assay on Plasma [3], the IC50 is 12.7 µg/mL (≈ 21.6 µM).
As to `COc1cc2c(cc1OC)-c1c(OC)c(OC)cc3c1C(CC2)N(S(=O)(=O)c1ccc(C(C)(C)C)cc1)CC3` (stereo not given), the MIC in the assay on Aspergillus niger [2] was found to be 100 µg/mL (≈ 181 µM); with Macrophomina phaseolina, 6.25 µg/mL (≈ 11.3 µM); with Bacillus subtilis it was 12.5 µg/mL (≈ 22.7 µM); in the assay on Escherichia coli, 3.12 µg/mL (≈ 5.66 µM). Moreover, in the assay on Plasma [3], the IC50 was 36.7 µg/mL (≈ 66.4 µM). For the same molecule, in the assay with Trichoderma reesei [4], the outcome was inactive.
Turning to `COc1cc2c(cc1OC)-c1c(OCc3ccccc3)c(OC)cc3c1C(CC2)N(S(=O)(=O)c1cccc(C(F)(F)F)c1)CC3` (stereo not given), the Ratio in the assay on Plasma [1] is ~3. In addition, the MIC in the assay on Aspergillus niger [2] stood at 25 µg/mL (≈ 39.1 µM); in the assay on Macrophomina phaseolina it was 12.5 µg/mL (≈ 19.5 µM); with Trichoderma reesei [4] it was 25 µg/mL (≈ 39.1 µM); in the assay on Bacillus subtilis it was 25 µg/mL (≈ 39.1 µM); in the assay on Escherichia coli it was 6.25 µg/mL (≈ 9.77 µM). Moreover, in the assay with Plasma [3], the IC50 came to 8 µg/mL (≈ 12.5 µM).
Turning to `COc1cc2c(cc1OC)-c1c(OC)c(OC)cc3c1C(CC2)N(S(=O)(=O)c1cccc(C)c1)CC3` (stereo not given), the Ratio with Aspergillus niger [6] is 1; with Plasma [1], ~3. Besides, the minimal inhibitory concentration (MIC) in the assay with Aspergillus niger [2] was 12.5 µg/mL (≈ 24.5 µM); in the assay on Trichoderma reesei [4] it was 12.5 µg/mL (≈ 24.5 µM); with Bacillus subtilis it was 25 µg/mL (≈ 49.1 µM); in the assay on Escherichia coli, 6.25 µg/mL (≈ 12.3 µM). Besides, in the assay with Macrophomina phaseolina, the outcome was inactive. Further, in the assay with Plasma [3], the 50% inhibitory concentration (IC50) was 12.7 µg/mL (≈ 24.8 µM).
As to `COc1cc2c(cc1OC)-c1c(OCc3ccccc3)c(OC)cc3c1C(CC2)N(S(=O)(=O)c1ccccc1)CC3` (stereo not given), in the assay with Plasma [1], the Ratio is given as ~3. In addition, the MIC in the assay on Aspergillus niger [2] worked out at 6.25 µg/mL (≈ 10.9 µM). Further, the outcome in the assay on Macrophomina phaseolina, in the assay with Trichoderma reesei [4], in the assay on Bacillus subtilis and in the assay with Escherichia coli was inactive. Moreover, the IC50 with Plasma [3] came to 12.7 µg/mL (≈ 22.1 µM).
As for `COc1cc2c(cc1OC)-c1c(OCc3ccccc3)c(OC)cc3c1C(CC2)N(S(=O)(=O)c1ccc([N+](=O)[O-])cc1)CC3` (stereo not given), the MIC in the assay with Aspergillus niger [2] is 25 µg/mL (≈ 40.5 µM); with Macrophomina phaseolina it was 12.5 µg/mL (≈ 20.3 µM); with Bacillus subtilis, 12.5 µg/mL (≈ 20.3 µM); in the assay on Escherichia coli, 50 µg/mL (≈ 81.1 µM). The IC50 in the assay on Plasma [3] was 32.7 µg/mL (≈ 53 µM). In the assay on Trichoderma reesei [4], the result was inactive.
With `CC1(C)S[C@@H]2[C@H](NC(=O)[C@H](N)c3ccccc3)C(=O)N2[C@H]1C(=O)O` [AMPICILLIN], the minimum inhibitory concentration (MIC) in the assay on Bacillus subtilis is 25 µg/mL (≈ 71.5 µM); with Escherichia coli it was 12.5 µg/mL (≈ 35.8 µM).
Take `COc1cc2c(cc1OC)-c1c(OC)c(OCc3ccccc3)cc3c1C(CC2)N(S(=O)(=O)c1ccc([N+](=O)[O-])cc1)CC3` (stereo not given): the Ratio with Trichoderma reesei [5] stood at 1. The MIC in the assay on Aspergillus niger [2] was 50 µg/mL (≈ 81.1 µM); in the assay with Macrophomina phaseolina it was 12.5 µg/mL (≈ 20.3 µM); in the assay on Trichoderma reesei [4], 6.25 µg/mL (≈ 10.1 µM); with Escherichia coli it was 12.5 µg/mL (≈ 20.3 µM). Besides, the half-inhibitory concentration (IC50) in the assay with Plasma [3] is 30 µg/mL (≈ 48.6 µM). Besides, in the assay on Bacillus subtilis, the result was inactive.
In the case of `COc1cc2c(cc1OC)-c1c(OC)c(OCc3ccccc3)cc3c1C(CC2)N(S(=O)(=O)c1ccc(C(C)(C)C)cc1)CC3` (stereo not given), the MIC in the assay with Aspergillus niger [2] was 6.25 µg/mL (≈ 9.96 µM); in the assay with Macrophomina phaseolina it was 25 µg/mL (≈ 39.8 µM); in the assay with Trichoderma reesei [4], 50 µg/mL (≈ 79.6 µM); in the assay with Bacillus subtilis, 25 µg/mL (≈ 39.8 µM). The IC50 in the assay with Plasma [3] was 35 µg/mL (≈ 55.7 µM). The outcome in the assay on Escherichia coli was inactive.
Regarding `CC(=O)N1CCN(c2ccc(OCC3COC(Cn4ccnc4)(c4ccc(Cl)cc4Cl)O3)cc2)CC1` (stereo not given) [KETOCONAZOLE], the results for the minimum inhibitory concentration (MIC) in the assay with Aspergillus niger [2], in the assay with Macrophomina phaseolina and with Trichoderma reesei [4] were 12.5 µg/mL (≈ 23.5 µM), 12.5 µg/mL (≈ 23.5 µM) and 6.25 µg/mL (≈ 11.8 µM), respectively.
On to `COc1cc2c(cc1OC)-c1c(OC)c(OC)cc3c1C(CC2)N(S(=O)(=O)c1ccc([N+](=O)[O-])cc1)CC3` (stereo not given), for which the minimal inhibitory concentration (MIC) in the assay with Aspergillus niger [2] was 50 µg/mL (≈ 92.5 µM); in the assay with Macrophomina phaseolina, 12.5 µg/mL (≈ 23.1 µM). Besides, in the assay with Plasma [3], the IC50 was 30 µg/mL (≈ 55.5 µM). In addition, the outcome with Trichoderma reesei [4], with Bacillus subtilis and in the assay with Escherichia coli was inactive.
On to `COc1cc2c(cc1OC)-c1c(OC)c(OCc3ccccc3)cc3c1C(CC2)N(S(=O)(=O)c1cccc(C)c1)CC3` (stereo not given), for which, in the assay on Plasma [1], the “Ratio IC50” value was >2. Further, the result in the assay with Aspergillus niger [2] was inactive. The MIC was 50 µg/mL (≈ 85.4 µM) in the assay on Macrophomina phaseolina, 25 µg/mL (≈ 42.7 µM) in the assay with Trichoderma reesei [4], 25 µg/mL (≈ 42.7 µM) in the assay with Bacillus subtilis and 50 µg/mL (≈ 85.4 µM) in the assay on Escherichia coli. For the same molecule, in the assay with Plasma [3], the IC50 was determined as 10.5 µg/mL (≈ 17.9 µM).
On to `COc1cc2c(cc1OC)-c1c(OCc3ccccc3)c(OC)cc3c1C(CC2)N(S(=O)(=O)c1ccc(C(C)(C)C)cc1)CC3` (stereo not given), for which the Ratio with Aspergillus niger [6] came to 1. Moreover, the MIC with Aspergillus niger [2] was found to be 12.5 µg/mL (≈ 19.9 µM); in the assay with Escherichia coli, 6.25 µg/mL (≈ 9.96 µM). For the same molecule, the result in the assay with Macrophomina phaseolina, with Trichoderma reesei [4] and in the assay on Bacillus subtilis was inactive. Further, in the assay on Plasma [3], the IC50 was 35 µg/mL (≈ 55.7 µM).
Consider `CC(=O)Oc1ccccc1C(=O)O` [ASPIRIN], for which the IC50 with Plasma [3] is 21.3 µg/mL (≈ 118 µM).
Take `COc1cc2c(cc1OC)-c1c(OC)c(OC)cc3c1C(CC2)N(S(=O)(=O)c1ccccc1)CC3` (stereo not given): in the assay on Plasma [1], the Ratio is listed as ~3. For the same molecule, the MIC in the assay with Aspergillus niger [2] worked out at 25 µg/mL (≈ 50.4 µM); in the assay with Bacillus subtilis, 50 µg/mL (≈ 101 µM); with Escherichia coli, 12.5 µg/mL (≈ 25.2 µM). In addition, the outcome in the assay with Macrophomina phaseolina and in the assay with Trichoderma reesei [4] was inactive. Moreover, the IC50 with Plasma [3] is 15 µg/mL (≈ 30.3 µM).
